The source of these data is ChEMBL document CHEMBL4270638, “Sulfonyl-containing phenyl-pyrrolyl pentane analogues: Novel non-secosteroidal vitamin D receptor modulators with favorable physicochemical properties, pharmacokinetic properties and anti-tumor activity” (Eur J Med Chem, 2018).

Each structure is given as a SMILES string. Activity calls are given as the source filed them. No cut-off for these calls is given here.

Data set [1] has as its system MCF7. The data set can be described thus: Antitumor activity against human MCF7 cells xenografted in Balb/c nude mouse assessed as increase in Bax expression at 10 mg/kg, ip administered three times a week for three weeks starting from day 7 after tumor cell inoculation by immunohistochemical analysis. Format: functional, organism-based. For orientation: In xenograft studies the graft and the host belong to different species.

A further data set deals with PC-3. The data set can be described thus: Antiproliferative activity against human PC3 cells after 24 hrs by MTT assay. Format: functional, cell-based. Conditions: PC-3, 24 h. On the technique in general: Tetrazolium dyes change colour on reduction, which living cells bring about.
Data set [2] relates to MCF7. Description: Induction of apoptosis in human MCF7 cells assessed as upregulation of p21 expression at 1 uM after 24 hrs by Western blot analysis. The class given is functional, cell-based. The gist of the method:
(§1)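 MCF-7 cells treated at 1 µM for 24 h. Lysates resolved by 10% SDS-PAGE and transferred to PVDF. Probed with rabbit anti-p21, anti-p27 and anti-Bax antibodies, with mouse anti-β-actin as loading control. HRP-conjugated secondary antibodies; bands detected on an infrared scanner.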

Data set [3] has as its target T1, Retinoic acid receptor RXR-alpha/Vitamin D3 receptor (Homo sapiens, UniProt P11473+P19793).
T1 sequence (P11473 whole entry): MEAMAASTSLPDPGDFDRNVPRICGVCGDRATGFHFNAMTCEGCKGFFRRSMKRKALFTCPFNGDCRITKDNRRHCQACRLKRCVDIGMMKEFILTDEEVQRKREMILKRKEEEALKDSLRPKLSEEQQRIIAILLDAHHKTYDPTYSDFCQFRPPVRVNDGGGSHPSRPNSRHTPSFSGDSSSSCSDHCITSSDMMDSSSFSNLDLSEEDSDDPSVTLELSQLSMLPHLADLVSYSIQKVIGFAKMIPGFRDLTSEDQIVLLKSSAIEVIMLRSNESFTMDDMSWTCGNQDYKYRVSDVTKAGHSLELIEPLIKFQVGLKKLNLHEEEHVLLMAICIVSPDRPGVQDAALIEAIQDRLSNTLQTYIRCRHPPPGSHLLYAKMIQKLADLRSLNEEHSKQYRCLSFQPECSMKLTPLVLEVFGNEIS
T1 sequence (P19793 whole entry): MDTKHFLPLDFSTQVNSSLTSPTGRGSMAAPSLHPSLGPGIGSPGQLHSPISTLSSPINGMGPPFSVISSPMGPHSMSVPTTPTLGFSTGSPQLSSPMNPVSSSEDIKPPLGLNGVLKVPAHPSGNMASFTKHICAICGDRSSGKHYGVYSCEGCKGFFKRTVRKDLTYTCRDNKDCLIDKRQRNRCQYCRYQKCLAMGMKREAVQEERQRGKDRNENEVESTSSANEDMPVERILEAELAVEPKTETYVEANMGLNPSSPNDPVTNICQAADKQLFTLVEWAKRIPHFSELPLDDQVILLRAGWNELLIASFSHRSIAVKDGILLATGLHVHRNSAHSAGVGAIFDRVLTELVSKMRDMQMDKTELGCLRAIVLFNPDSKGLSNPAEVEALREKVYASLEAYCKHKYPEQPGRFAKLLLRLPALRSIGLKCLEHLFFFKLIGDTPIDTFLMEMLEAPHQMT
The data set can be described thus: Transactivation of recombinant human VDR/RXRalpha expressed in HEK293 cells after 24 hrs by Dual-luciferase reporter gene assay. Format: cell-based. (In general: In a reporter assay the amount or activity of a reporter protein is the signal.)

Data set [4] deals with MCF7. Description: Induction of apoptosis in human MCF7 cells expressing scrambled siRNA assessed as early apoptotic cells at 1 uM after 24 hrs by Annexin-V-FITC/propidium iodide staining based flow cytometry (reference value: 0.93%). The class given is functional.
Data set [5] deals with MCF7. The data set can be described thus: Induction of apoptosis in human MCF7 cells assessed as upregulation of Bax expression at 1 uM after 24 hrs by Western blot analysis. The class given is functional, cell-based. The essentials: as §1
The test system of data set [6] is MCF7. Description: Induction of apoptosis in human MCF7 cells expressing scrambled siRNA assessed as late apoptotic cells at 1 uM after 24 hrs by Annexin-V-FITC/propidium iodide staining based flow cytometry (reference value: 0.98%). Format: functional.
Data set [7] is described as follows: Clearance in Sprague-Dawley rat at 20 mg/kg, ip by HPLC method. The class given is ADME, organism-based. Conditions: in vivo. The essentials: (§2)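 Male Sprague-Dawley rats, 180–220 g, n = 3 per group. Dosed iv at 5 mg/kg or ip at 20 mg/kg in ethanol/EL/saline (1:1:18). Plasma sampled at 0, 0.083, 0.167, 0.25, 0.5, 1, 2, 4, 8, 12 and 24 h and centrifuged 12000 rpm for 10 min. Plasma drug measured by HPLC; parameters by PK modelling; mean ± SD.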

Data set [8] relates to MCF7. Description: Cell cycle arrest in human MCF7 cells expressing scrambled siRNA assessed as accumulation at S phase at 1 uM after 24 hrs by propidium iodide staining based flow cytometry (reference value: 29.79%). Format: functional.
Data set [9] can be described thus: AUC in Sprague-Dawley rat at 5 mg/kg, iv by HPLC method. Format: ADME, organism-based. Conditions: in vivo. The essentials: as §2
A further data set relates to Mus musculus. The data set can be described thus: Hypercalcemic effect in Balb/c nude mouse xenografted with human MCF7 cells assessed as effect on serum calcium level at 10 mg/kg, ip administered three times a week for three weeks starting from day 7 after tumor cell inoculation measured on day 27 (reference value: 0.6 umol/ml). Format: ADME, organism-based. Conditions: in vivo.

Data set [10] in a line: AUC in Sprague-Dawley rat at 20 mg/kg, ip by HPLC method. Format: ADME, organism-based. To be noted: in vivo. The essentials: as §2
The subject of data set [11] is MCF7. The data set can be described thus: Antitumor activity against human MCF7 cells xenografted in Balb/c nude mouse assessed as increase in p27 expression at 10 mg/kg, ip administered three times a week for three weeks starting from day 7 after tumor cell inoculation by immunohistochemical analysis. The class given is functional, organism-based.
For data set [12], the system named is MCF7. The data set can be described thus: Cell cycle arrest in human MCF7 cells expressing VDR siRNA assessed as accumulation at G2/M phase at 1 uM after 24 hrs by propidium iodide staining based flow cytometry (reference value: 17.57%). Format: functional.

As to `CCN(CC)CCNC(=O)c1ccc(C(CC)(CC)c2ccc(OCSC)c(C)c2)n1CC`, the result in the data set on MCF7 [1], with MCF7 [2], with MCF7 [5] and with MCF7 [11] was Active. Further, half-maximal inhibition with PC-3 (IC50) required 4010 nM. Further, in data set [3], the EC50 (in general, the midpoint of the concentration-response curve) turned out to be 6.41 nM. Besides, the Activity in the data set on MCF7 [4] is reported as 1.31%; in the data set with MCF7 [6], 3.65%; with MCF7 [8], 27.95%; with Mus musculus, “Non-Toxic”; with MCF7 [12], 16.01%. Moreover, in data set [7], the CL/F – broadly, clearance divided by bioavailability, as obtained after extravascular dosing – was 16.5 mL/min. For the same compound, the AUC (commonly the area under the concentration-time curve, a measure of exposure) amounted to 11800 ng·h/mL in data set [9] and 20400 ng·h/mL in data set [10].

For the compound `CCN(CC)CCNC(=O)c1cc(C(CC)(CC)c2ccc(OCS(=O)(=O)c3ccccc3)c(C)c2)cn1CC`, the result in the data set on MCF7 [1], in the data set on MCF7 [2], in the data set on MCF7 [5] and in the data set on MCF7 [11] was Active. Further, in the data set with PC-3, the IC50 (in general, the concentration that gives 50% inhibition) amounted to 6080 nM. In addition, in [3], the EC50 stood at 38.2 nM. Also, the Activity with MCF7 [4] is 1.21%; in the data set with MCF7 [6], 3.37%; in the data set on MCF7 [8] it was 29.66%; in the data set with Mus musculus, “Non-Toxic”; in the data set on MCF7 [12], 19.02%. The compound further gave a CL/F in [7] of 27.7 mL/min. In addition, the AUC in [9] came to 7470 ng·h/mL; in data set [10], 12000 ng·h/mL.
